{"source": "ChEMBL document CHEMBL1142204", "about": "“Cathepsin A is the major hydrolase catalyzing the intracellular hydrolysis of the antiretroviral nucleotide phosphonoamidate prodrugs GS-7340 and GS-9131” (Antimicrob Agents Chemother, 2007)", "key": {"[1]": {"organism": "Homo sapiens", "assay": "Activity of crude extract human PBMCs prodrug hydrolase from leukopheresis patient"}, "[2]": {"organism": "Homo sapiens", "assay": "Activity of human PBMCs prodrug hydrolase from leukopheresis patient in Q15 pool"}, "[3]": {"organism": "Homo sapiens", "assay": "Activity of human PBMCs prodrug hydrolase from leukopheresis patient in BS-HIC pool"}, "[4]": {"biological_target": "T1, Lysosomal protective protein (Homo sapiens) (UniProt P10619)", "T1 sequence (whole entry)": "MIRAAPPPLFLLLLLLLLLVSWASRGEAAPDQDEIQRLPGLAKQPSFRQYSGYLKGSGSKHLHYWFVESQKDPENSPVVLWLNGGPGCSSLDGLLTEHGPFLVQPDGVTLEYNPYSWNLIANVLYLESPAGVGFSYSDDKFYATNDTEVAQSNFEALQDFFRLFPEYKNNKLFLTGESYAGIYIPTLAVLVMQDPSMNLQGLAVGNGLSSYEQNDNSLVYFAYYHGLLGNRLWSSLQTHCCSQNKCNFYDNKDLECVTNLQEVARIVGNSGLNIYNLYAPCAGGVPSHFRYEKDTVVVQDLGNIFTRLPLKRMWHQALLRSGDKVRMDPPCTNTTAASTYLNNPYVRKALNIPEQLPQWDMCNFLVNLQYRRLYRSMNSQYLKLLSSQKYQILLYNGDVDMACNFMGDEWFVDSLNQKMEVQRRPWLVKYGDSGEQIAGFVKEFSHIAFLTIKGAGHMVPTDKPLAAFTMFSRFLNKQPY", "assay": "Activity of purified human PBMCs Cat A from leukopheresis patient in Con A pool", "outline": "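Hydrolase purified from fresh human leukopheresis PBMCs (NP-40 extract; Source Q15, butyl Sepharose HIC, then ConA chromatography). Protein by Bradford; specific activity (pmol/min/μg) corrected for estimated 29-kDa catalytic subunit fraction.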"}}}
{"smiles": "CC(C)OC(=O)[C@H](C)N[P@](=O)(CO[C@H](C)Cn1cnc2c(N)ncnc21)Oc1ccccc1", "values": [{"measurement": "Activity", "setting": "[1]", "value": 16, "unit": "pmol/min/µg"}, {"measurement": "Activity", "setting": "[2]", "value": 112, "unit": "pmol/min/µg"}, {"measurement": "Activity", "setting": "[3]", "value": 730, "unit": "pmol/min/µg"}, {"measurement": "Activity", "setting": "[4]", "value": 35000, "unit": "pmol/min/µg"}]}
